This note sets out measurements from ChEMBL document CHEMBL3526050, “Elucidation of the metabolic pathways and the resulting multiple metabolites of almorexant, a dual orexin receptor antagonist, in humans” (Drug Metab Dispos, 2013).

Several values for one entry are separate records, joined by “and”; a condition that tells them apart may be missing. Equal entries are not always repeated.

Conditions in all cases: in vivo
Data set [1] concerns Homo sapiens. Put plainly: Drug level in healthy human treated with [14C]almorexant at 200 mg, po dosed as single dose relative to almorexant. It is filed as ADME, organism-based. A digest of the protocol:
(§1)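 Plasma from 6 subjects given one 200 mg oral 14C dose, pooled over at least 2 time points and acetonitrile-precipitated. Radio-LC-MS/MS used a C18 column with ammonium formate pH 4.0/acetonitrile gradient and 0.15-min fractions scintillation-counted. Peak radioactivity converted to ng-equivalents/mL to give AUC0-t. Co-eluting metabolites grouped and expressed relative to parent AUC and to total radioactivity.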

In data set [2] the test system is Homo sapiens. The data set is described as follows: AUC (0 to t) in healthy human treated with [14C]almorexant at 200 mg, po dosed as single dose. It is filed as ADME, organism-based, Plasma. A digest of the protocol:
as §1

Data set [3] can be described thus: Tmax in healthy human at 200 mg, po dosed as single dose. In kind it is ADME, organism-based. A digest of the protocol: (§2)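 Plasma parent and metabolites M3, M5, M6, M8 after one 200 mg oral 14C dose in 6 fasted male subjects, sampled 0.17–240 h. Validated LC-MS/MS with penta-deuterated internal standards and positive ESI. Low range 0.4/1.0–100 ng/mL using supported liquid extraction, high range 50–1000 ng/mL using protein precipitation. Noncompartmental analysis, geometric means (95% CI), Tmax median (range).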

Data set [4] deals with Homo sapiens. The data set is described as follows: Tlast in healthy human treated with [14C]almorexant at 200 mg, po dosed as single dose. In kind it is ADME, organism-based. A digest of the protocol: as §1
The subject of a further data set is Plasma. Put plainly: Drug level in plasma of healthy human treated with [14C]almorexant at 200 mg, po dosed as single dose. It is filed as ADME, organism-based. The essentials:
as §1

The test system of data set [5] is Homo sapiens. The data set is described as follows: Drug level in healthy human treated with [14C]almorexant at 200 mg, po dosed as single dose relative to total radioactivity. In kind it is ADME, organism-based. A digest of the protocol:
as §1

Data set [6] can be described thus: Drug level in feces of healthy human treated with [14C]almorexant at 200 mg, po dosed as single dose. It is filed as ADME, organism-based. A digest of the protocol:
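Feces pooled by weight across 6 subjects (0–48 to 192–332 h) and extracted three times with acetonitrile, then dried and reconstituted. Analyzed by radio-LC-MS/MS with a methanol/acetonitrile gradient and scintillation-counted fractions. Procedural recovery was 73.0%. Reported as percent of administered radioactive dose.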

Data set [7] concerns Homo sapiens. The data set is described as follows: Cmax in healthy human treated with [14C]almorexant at 200 mg, po dosed as single dose. In kind it is ADME, organism-based. Details: dose 200 mg, route oral.
In data set [8] the test system is Homo sapiens. Put plainly: AUC (0 to infinity) in healthy human treated with [14C]almorexant at 200 mg, po dosed as single dose. It is filed as ADME, organism-based, Plasma. Details: dose 200 mg, route oral, time infinity.
For data set [9], the system named is Homo sapiens. Put plainly: Half life in healthy human treated with [14C]almorexant at 200 mg, po dosed as single dose. It is filed as ADME, organism-based. The essentials:
as §2

Data set [10] deals with Homo sapiens. The data set is described as follows: Tmax in healthy human treated with [14C]almorexant at 200 mg, po dosed as single dose. In kind it is ADME, organism-based. A digest of the protocol: as §2

A word on the Tmax: it is the time at which the peak concentration occurs. Consider `COc1cc2c(cc1OC)[C@H](CC(O)c1ccc(C(F)(F)F)cc1)N([C@@H](C(N)=O)c1ccccc1)CC2` (stereo partly specified), for which the Drug uptake worked out at 28.1% in the data set on Homo sapiens [1] and 0.03% with Homo sapiens [5]. Besides, in the data set with Homo sapiens [2], the AUCt amounted to 17.2 ng.Eq.hr/ml. Moreover, in [3], the Tmax amounted to 1.6 h. In the data set on Homo sapiens [4], this molecule displayed a Tlast of 1.6 h. Further, the Drug metabolism result in the data set with Plasma is “metabolite_detected”.
As usually defined, the Cmax is the maximum level reached in the sampled fluid or tissue. Broadly, the AUC is concentration integrated over time. Take `CNC(=O)[C@@H](c1ccccc1)[n+]1ccc2cc(OC)c(OC)cc2c1CCc1ccc(C(F)(F)F)cc1`: the Drug metabolism result (in [6]; in the data set on Plasma) was “metabolite_detected” in each case. In the data set with Homo sapiens [7], this molecule registered a Cmax of 80.4 ng/mL. The molecule also registered an AUC in the data set on Homo sapiens [8] of 282 ng·h/mL. Besides, the t1/2 in the data set on Homo sapiens [9] stood at 26.3 h. For the same molecule, the Tmax in the data set on Homo sapiens [10] was found to be 0.9 h.
On to `COc1cc2cc[n+]([C@@H](C(N)=O)c3ccccc3)c(CCc3ccc(C(F)(F)F)cc3)c2cc1OC`, for which the Drug metabolism entry (in data set [6]; in the data set with Plasma) was “metabolite_detected” each time.
In the case of `COc1cc2c(cc1OC)[C@H](CCc1ccc(C(F)(F)F)cc1)NCC2`, the maximum concentration (Cmax) in the data set on Homo sapiens [7] was 99.4 ng/ml and 49 ng.Eq/ml. Further, the Drug uptake in the data set on Homo sapiens [1] was 541%; with Homo sapiens [5] it was 0.61%. Also, the AUC in the data set on Homo sapiens [8] amounted to 1039 ng·h/mL. In the data set with Homo sapiens [2], the AUCt was determined as 331 ng.Eq.hr/ml. For the same molecule, the t1/2 with Homo sapiens [9] was 10.4 h. Further, in the data set on Homo sapiens [10], the Tmax amounted to 1.5 h. For the same molecule, in the data set with Homo sapiens [4], the Tlast amounted to 11 h. Further, the Drug metabolism result with Plasma is “metabolite_detected”.
As for `COc1cc2c(cc1O)[C@H](CCc1ccc(C(F)(F)F)cc1)NCC2`, the Drug metabolism entry with Plasma is on record as “metabolite_detected”.
Same read-out and setting: the result for `COc1cc2ccnc(CCc3ccc(C(F)(F)F)cc3)c2cc1OC` reads “metabolite_detected”; that for `COc1cc2c(cc1OC)[C@H](CC(O)c1ccc(C(F)(F)F)cc1)NCC2` (stereo partly specified), “metabolite_detected”.
